Source: PubChem (several laboratories)
In the library only some 1.5% were active in any assay of this set; here they are far more common.
PKA-R2B act = activators of human PKA-R2B complex; hit rate 0.079% among 340,000; activation, % at 11.4 µM; AID 504700; PKA-R2B holoenzyme dissociation, Cy5-IP20 fluorescence polarization; R2B truncated from residue 108, S112A mutant; 0% DMSO only, 100% 113 µM cGMP; P22694+P31323;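 active means activation above a cutoff set at the mean over all compounds plus 3 SD, cut at about 18% in these data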;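 further: higher means more holoenzyme dissociation and a rise in polarization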
Target sequence (P31323 whole entry, looked up, other chains not shown, the tested form may be a part): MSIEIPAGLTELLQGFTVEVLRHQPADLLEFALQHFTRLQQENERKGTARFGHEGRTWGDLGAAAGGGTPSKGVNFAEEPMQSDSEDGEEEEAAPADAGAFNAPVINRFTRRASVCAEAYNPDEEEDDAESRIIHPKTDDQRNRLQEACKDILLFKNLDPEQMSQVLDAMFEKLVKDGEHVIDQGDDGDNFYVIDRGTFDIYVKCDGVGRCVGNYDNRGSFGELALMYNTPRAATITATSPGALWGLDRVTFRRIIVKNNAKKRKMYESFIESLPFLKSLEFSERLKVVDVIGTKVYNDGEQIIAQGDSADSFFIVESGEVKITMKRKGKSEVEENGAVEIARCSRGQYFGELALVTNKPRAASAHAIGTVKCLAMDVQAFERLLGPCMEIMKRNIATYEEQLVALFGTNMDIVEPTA
SIRT5 block = inhibitors of human sirtuin-5 desuccinylase. hit rate 1.1% among 330,000. Q9NXA8. inhibition, % at 15 µM. Purified SirT5, succinyl-peptide AMC, trypsin-coupled fluorescence; in the data active means inhibition above about 15%
Target sequence (Q9NXA8 whole entry, looked up): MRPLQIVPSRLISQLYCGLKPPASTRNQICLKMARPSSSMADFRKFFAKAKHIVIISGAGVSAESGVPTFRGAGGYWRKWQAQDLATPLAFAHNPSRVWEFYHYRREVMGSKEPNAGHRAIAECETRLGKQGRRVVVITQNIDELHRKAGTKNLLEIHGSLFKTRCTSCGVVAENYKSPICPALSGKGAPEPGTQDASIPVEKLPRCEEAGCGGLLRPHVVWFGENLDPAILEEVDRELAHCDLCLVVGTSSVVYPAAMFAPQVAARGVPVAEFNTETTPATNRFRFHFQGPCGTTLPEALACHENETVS
S100A4 MyoIIA = blocks human S100A4 binding to myosin IIA peptide. S100A4/TAMRA-MyoIIA peptide fluorescence polarization. P26447. inhibition, % at 10.7 µM. hit rate 0.14% among 360,000. AID 652163;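 active means mean inhibition of at least 70% across replicates, with every replicate also reaching that level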
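Test system – S100A4 monomer (human) · Compound – single-point compound testing · Schedule – 5 min incubation before reading · Probe or stimulus – TAMRA-labelled myosin IIA heavy-chain peptide probe, 5 nM · Benchmarks – neutral control DMSO, positive control TFP · Medium – Calcium-containing HEPES buffer, pH 7.2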
PKA-R1A activ = activators of PKA-R1A complex. activation, % at 11.4 µM. P00514+P68181. hit rate 0.083% among 340,000. PKA-R1A dissociation, Cy5-IP20 fluorescence polarization; scaled: DMSO 0%, 113 µM cGMP 100%;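 active means percent activation above the mean of all tested compounds plus 3 SD, cut at about 19% in these data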;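 further: higher means more PKAc released from R1A so a rise in polarization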
CRFBP-R2 block = antagonists of CRF-binding protein/CRF-R2 receptor complex; HEK293 CRF-R2/CRF-BP, CRF-induced calcium fluorescence; inhibition, % at 11.8 µM; hit rate 0.59% among 350,000; AID 588475;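 active means inhibition of the ligand-induced calcium signal above about 50% at the single tested concentration, limit read from the data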
* = called active by the depositor; ? = inconclusive; . = no result given; + = active, no number.

SMILES | PKA-R2B act | SIRT5 block | S100A4 MyoIIA | PKA-R1A activ | CRFBP-R2 block
C=C[C@]1(C)C=C2C(=O)C[C@H]3C(C)(C)CCC[C@]3(C(=O)O)[C@@]2(O)CC1 | . | . | -4.2 | . | .
NC(=O)c1ccc2nc(-c3ccccc3)c(-c3ccccc3)nc2c1 | -8.6 | -10.3 | -7.7 | -2.3 | 52.2*
C[C@@H]1CCCCO[C@@H](CN(C)Cc2ccc(Cl)c(Cl)c2)[C@@H](C)CN([C@H](C)CO)C(=O)c2cc(NC(=O)c3ccncc3)ccc2O1 | . | 15.1* | 2.0 | . | .
COc1ccc(-c2ccc3n(c2=O)C[C@@H]2[C@@H](CO)[C@H](C(=O)NCCN4CCCCC4)N(C)[C@H]32)cc1 | . | -25.1 | -0.3 | . | .
O=C(C[C@H]1C[C@@H]2c3cc(NS(=O)(=O)c4ccc(F)cc4)ccc3O[C@@H]2[C@@H](CO)O1)NCc1ccc(-c2ccccc2)cc1 | . | 17.0* | 10.8 | . | .
C[C@@H]1CN([C@H](C)CO)S(=O)(=O)c2ccc(C3=CCCCC3)cc2O[C@H]1CN(C)C(=O)Nc1ccc2c(c1)OCO2 | . | 20.4* | -15.6 | . | .
C/C(=N/Nc1ccc(C(=O)O)cc1)c1ccc2c(c1)Nc1ccccc1S2 | 0.4 | 24.4* | -4.6 | 10.1 | -13.8
CC(C)NC(=O)Nc1ccc2c(c1)C(=O)N(C)[C@H]1CC[C@H](CC(=O)Nc3ccc(F)cc3)O[C@@H]1CO2 | . | -7.0 | 9.8 | . | .
CC(C)NC(=S)N(CCc1ccncc1)C(C)C | -3.3 | -2.4 | 0.1 | -13.8 | 111.7*
COc1ccc(NC(=O)Nc2ccc3c(c2)C(=O)N([C@@H](C)CO)C[C@H](C)[C@H](CN(C)Cc2ccccc2)OCCCC[C@H](C)O3)cc1 | . | 2.8 | 3.6 | . | .
CSc1nc(N)nc2c1ncn2CC(=O)NCC1CCCO1 (stereo not drawn) | -2.3 | 31.2* | -1.0 | -4.9 | -0.1
C[C@@H]1CCCCO[C@@H](CN(C)C(=O)c2ccccc2)[C@@H](C)CN([C@@H](C)CO)C(=O)c2cc(NC(=O)Nc3ccc(C(F)(F)F)cc3)ccc2O1 | . | 5.9 | 18.3 | . | .
Cc1ccc(-c2nnn(CC(=O)N(Cc3ccco3)C(C(=O)NC(C)(C)C)c3ccc(C)o3)n2)o1 (stereo not drawn) | -9.0 | 18.2* | 1.3 | -7.9 | 2.5
CC(C)NC(=O)N[C@H]1CC[C@@H](CCn2cc(-c3ccc(F)cc3)nn2)O[C@@H]1CO | . | 0.3 | 0.3 | . | .
CC(=O)NCCCc1nc2ccccc2n1Cc1cc(C)ccc1C | 2.3 | -1.4 | -3.2 | 10.1 | 14.8
CC(=O)c1sc(NC(=O)C2(F)C(F)(F)C(F)(F)C(F)(F)C(F)(F)C2(F)F)nc1C | 9.7 | -1.7 | -2.4 | 3.8 | 66.2*
COC(=O)c1sc(NC(=O)c2ccc([N+](=O)[O-])o2)c(C#N)c1C | 2.9 | 0.2 | 4.5 | -8.3 | 73.7*
CCCCCNC(=O)C(c1cc2ccccc2o1)n1c(=O)c(-c2ccccc2)nc2ccccc21 (stereo not drawn) | . | 18.9* | 0.0 | . | .
COc1ccccc1-c1ccc([C@H]2[C@H]3CN(Cc4ccncc4)CCCCN3[C@H]2CO)cc1 | . | -4.3 | -5.5 | . | .
C[C@@H]1CN([C@@H](C)CO)S(=O)(=O)c2ccc(/C=C/c3ccccc3)cc2O[C@H]1CN(C)Cc1ccc(C(=O)O)cc1 | . | ? | 2.7 | . | .
C[C@H](CO)N1C[C@H](C)[C@@H](CN(C)Cc2ccccc2)Oc2ncc(C#CCN(C)C)cc2C1=O | . | . | 1.0 | . | .
CCCNC(=O)C[C@H]1CC[C@H]2[C@H](COc3ccc(NC(=O)NCC)cc3C(=O)N2C)O1 | . | -1.7 | -2.3 | . | .
CCN1C(=O)/C(=C/C=C2\C=CN(CC)c3ccccc32)SC1=S | 0.4 | . | . | 4.9 | 52.7*
C[C@@H]1CN([C@H](C)CO)C(=O)c2c(c3ccccc3n2C)-c2ccccc2CO[C@H]1CN(C)S(=O)(=O)c1ccc(C(F)(F)F)cc1 | . | 24.8* | 2.0 | . | .
O=C(NCc1ccccn1)c1ccc(OC2CCN(Cc3ccccc3O)CC2)cc1 | 2.4 | -1.7 | 4.0 | 6.0 | 3.9
SMILES | PKA-R2B act | SIRT5 block | S100A4 MyoIIA | PKA-R1A activ | CRFBP-R2 block
O=c1c([N+](=O)[O-])c(NCCN2CCCCCC2)c2ccccc2n1-c1ccccc1 | -12.7 | -0.7 | 2.1 | -13.5 | 33.5
Cc1coc2c(C)c3oc(=O)c(CCC(=O)N[C@@H](C)C(=O)N[C@@H](Cc4ccccc4)C(=O)O)c(C)c3cc12 | 5.6 | 25.6* | -3.7 | -8.4 | 4.6
COc1ccc(C(=O)O/N=C(\N)Cc2ccc(Cl)c(Cl)c2)cc1OC | -18.1 | -8.8 | 1.9 | -9.9 | 110.2*
CON(C)C(=O)CC(CNC(=O)OC(C)(C)C)c1ccc(Cl)cc1 (stereo not drawn) | -1.4 | 21.5* | 15.3 | 10.4 | 7.7
Cc1noc(C)c1S(=O)(=O)Nc1ccc2c(c1)C(=O)N([C@H](C)CO)C[C@H](C)[C@H](CN(C)Cc1ccc(C(F)(F)F)cc1)OCCCC[C@@H](C)O2 | . | 4.5 | -8.5 | . | .
CCCNC(=O)C1(C)CCCN(C(=O)C2(c3ccc(Cl)cc3)CCCC2)C1 (stereo not drawn) | . | 29.9* | -0.8 | . | .
COc1cc2c3nnc(-c4ccc(F)cc4)c-3cn(Cc3ccc(C)cc3)c2cc1OC | -7.6 | 2.2 | + | 0.3 | -7.2
O/C(=C\c1nc2ccccc2nc1/C=C(\O)c1ccccc1)c1ccccc1 | -0.3 | . | . | -17.2 | 83.6*
CC(C)c1cn(CC[C@H]2CC[C@H](NC(=O)C3CCCC3)[C@@H](CO)O2)nn1 | . | 7.3 | -10.5 | . | .
C[C@H]1CN([C@@H](C)CO)C(=O)c2c(c3ccccc3n2C)-c2ccccc2CO[C@H]1CN(C)Cc1cccc2c1OCCCO2 | . | 21.4* | 6.5 | . | .
COCCN(C[C@@H]1[C@@H](c2ccccc2)[C@H](CO)N1C(C)=O)C(=O)c1cccnc1 | . | 16.2* | -9.8 | . | .
COc1ccc(S(=O)(=O)Nc2ccc3c(c2)C(=O)N([C@H](C)CO)C[C@H](C)[C@H](CN(C)S(C)(=O)=O)OCCCC[C@H](C)O3)cc1 | . | -5.7 | 0.2 | . | .
CSc1ccc(S(=O)(=O)NCC(=O)OCC(=O)N(Cc2ccccc2)C(C)C)cc1[N+](=O)[O-] | -10.6 | 4.2 | 3.4 | -0.5 | 55.6*
CCCCNC(=O)CCN1N=C(c2ccccc2)CCC1=O | -3.1 | 3.4 | -1.2 | -3.3 | 5.4
C[C@H]1CCCCO[C@H](CN(C)C(=O)Nc2ccc3c(c2)OCO3)[C@@H](C)CN([C@@H](C)CO)C(=O)c2cc(NC(=O)c3ccncc3)ccc2O1 | . | -4.0 | -20.5 | . | .
O=S(=O)(c1ccc(F)cc1)N1CCCCN2[C@H](CO)[C@@H](c3ccc(C#CC4CC4)cc3)[C@H]2C1 | . | 12.6 | 6.1 | . | .
COc1ccc2c3c(n(C)c2c1)[C@H](CO)N(Cc1ccccc1Cl)CC31CCN(C(C)=O)CC1 | . | 4.8 | 8.8 | . | .
CO[C@@H]1CN(C)C(=O)c2ccc(NS(C)(=O)=O)cc2OC[C@@H](C)N(Cc2nccs2)C[C@H]1C | . | 20.0* | -14.5 | . | .
C[C@@H]1CN([C@H](C)CO)C(=O)c2cc(C#Cc3ccccc3)cnc2O[C@H]1CN(C)S(=O)(=O)c1ccccc1F | . | 5.2 | 45.2 | . | .
CCC1(CC)NC(=O)N(CC(=O)OCC(=O)c2ccccc2OC)C1=O | 3.3 | -1.2 | 0.0 | -5.1 | -17.0
Cc1ccc(S(=O)(=O)NC(=O)Nc2ccc(C)cn2)cc1 | 3.4 | 98.4* | -8.4 | 4.7 | -37.4
Cc1ccc(Cc2c(-c3cccc(Br)c3)nc3c(Cl)cc(C(F)(F)F)cn23)cc1 | . | 25.0* | -13.9 | . | .
